Source: PubChem
Sampled rows, rich in hits. Any-hit rate of the full collection: about 2.2%.
LEDGF integ inh = blocks HIV-1 LEDGF/p75-dependent DNA integration; hit rate 0.64% among 370,000; inhibition, % at 3.7 µM; TR-FRET IN-LEDGF/p75 DNA integration, Eu/Cy5;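 active means inhibition above the screen-wide mean plus 3 SD, cut at about 13% in these data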;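 further: signal is the Cy5 over europium emission ratio at 671 and 618 nm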
HTRA1 inhibitor = blocks human HTRA1 serine peptidase. Q92743. recombinant HTRA1, FP-rhodamine activity-based probe, fluorescence polarization. inhibition, % at 5.96 µM. hit rate 0.5% among 340,000. AID 504803; in the data active means inhibition above about 36%
mABHD4 FP = inhibitors of mouse ABHD4. Q8VD66. purified mABHD4, FP-Rh probe fluorescence polarization. inhibition, % at 8.92 µM. hit rate 0.54% among 370,000;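 active means inhibition exceeding the mean over every tested compound plus 3 SD, cut at about 30% in these data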
Target sequence (Q8VD66 whole entry, looked up): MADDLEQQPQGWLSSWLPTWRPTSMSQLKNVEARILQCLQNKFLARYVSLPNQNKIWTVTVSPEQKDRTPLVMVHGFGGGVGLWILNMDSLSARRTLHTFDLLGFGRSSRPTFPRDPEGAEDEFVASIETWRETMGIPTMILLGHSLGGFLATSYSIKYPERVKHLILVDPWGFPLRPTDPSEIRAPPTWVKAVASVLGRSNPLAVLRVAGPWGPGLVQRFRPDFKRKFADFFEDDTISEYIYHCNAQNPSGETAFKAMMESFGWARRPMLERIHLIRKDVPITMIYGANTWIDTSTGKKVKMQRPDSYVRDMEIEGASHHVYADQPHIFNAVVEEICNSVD
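Assay system: Wild-type mouse ABHD4 protein | Medium: HEPES pH 7.0 buffer, 150 mM NaCl, 0.01% Pluronic F-127 | Incubation: Enzyme–compound pre-incubation 45 min, then probe 60 min, both 25 °C | Technique: Fluorescence polarization with parallel and perpendicular emission, 525/598 nm | Evaluation: % inhibition of FP-Rh probe binding versus controls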
SIAE primary = inhibitors of human sialic acid acetylesterase SIAE; hit rate 0.69% among 370,000; AID 1053197; inhibition, % at 9.66 µM; Q9HAT2; SIAE FP-Rh probe binding, fluorescence polarization;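 active means inhibition above a cutoff: mean of compounds within the control limits plus 3 SD of those, cut at about 17% in these data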
TDP2 absorb = TDP2 (human) inhibition, absorbance primary screen. inhibition, % at 12.8 µM. recombinant TDP2, T5PNP hydrolysis, p-nitrophenol absorbance 415 nm. hit rate 0.34% among 370,000;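 active means inhibition above the mean of all tested compounds plus 3 SD, set per campaign, cut at about 25% in these data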
Target sequence (O95551 whole entry, looked up): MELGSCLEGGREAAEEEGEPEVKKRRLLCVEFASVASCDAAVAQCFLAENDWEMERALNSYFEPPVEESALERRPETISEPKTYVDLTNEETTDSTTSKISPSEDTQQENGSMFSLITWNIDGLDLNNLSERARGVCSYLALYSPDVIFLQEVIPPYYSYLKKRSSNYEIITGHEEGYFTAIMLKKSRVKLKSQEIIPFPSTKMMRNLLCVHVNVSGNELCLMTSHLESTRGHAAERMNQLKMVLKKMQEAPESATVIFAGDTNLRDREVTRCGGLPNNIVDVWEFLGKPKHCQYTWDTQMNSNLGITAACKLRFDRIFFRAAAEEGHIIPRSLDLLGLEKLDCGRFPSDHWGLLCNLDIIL
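System – recombinant human TDP2 · Amount – 120 nM TDP2 per well · Buffer or medium – Mg2+-containing Tris-HCl buffer, pH 7.5 · Reagent – T5PNP substrate, 5 mM · Dosing – 12.8 µM single point, 1% DMSO · Incubation – 2 h at 37 °C · Measured by – epi absorbance · Read-out basis – percent inhibition · Benchmarks – high control without enzyme, low control DMSO plus TDP2 · Repeats – singlicate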
TCR CD3 inh = blocks the human TCR-CD3 interaction. TAMRA-labeled TCR probe fluorescence, biochemical. inhibition, % at 9.4 µM. hit rate 0.37% among 360,000. AID 651800; in the data active means inhibition above about 19%;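 further: recombinant mutant TCR 2C K166C tagged with TAMRA read by polarization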
IN multimer up = HIV-1 integrase multimerization activation, counter-screen | shares compounds with LEDGF integ inh | TR-FRET HIV-1 integrase multimerization, biochemical | activation, % at 7.7 µM | AID 1053131 | hit rate 17% among 2,000; in the data active means activation above about 8.9%
TRFRET interf = optically interferes with TR-FRET readout in LEDGF counter-screen; shares compounds with LEDGF integ inh; TR-FRET optical interference counterscreen, HIV-1 IN multimerization; inhibition, % at 7.7 µM; 2,000 tested, under 10 active;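 active means inhibition above the mean over all tested compounds plus 3 SD, which no compound reached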
IN-LEDGF confirm = confirmation of HIV-1 LEDGF/p75-dependent integration inhibitors; hit rate 36% among 2,000; TR-FRET LEDGF/p75-dependent HIV-1 integration, biochemical; shares compounds with LEDGF integ inh; inhibition, % at 3.7 µM; in the data active means inhibition above about 14%
Of the large screens only hits and unclear results are named; the others gave an inactive call (follow-up assays come after a bar, where shown).

CCOc1ccc(C2Nc3cccc4cccc(c34)N2)cc1OC	none
Cc1onc(-c2c(Cl)cccc2Cl)c1-c1nc2cc(Cl)ccc2c(=O)o1	LEDGF integ inh 81 (no result: HTRA1 inhibitor) | IN multimer up inactive | TRFRET interf inactive | IN-LEDGF confirm inactive
CN1C(C(=O)NCc2cccc(C(F)(F)F)c2)CC2Cn3c(nc4ccccc43)C21 (configuration not stated)	LEDGF integ inh 15.1 | IN multimer up inactive | TRFRET interf inactive | IN-LEDGF confirm inactive
Cc1cnc(C(=O)OCC(=O)N=c2sccn2Cc2ccccc2Cl)cn1	none
COc1cccc(C(=O)Nc2nc(-c3ccccc3)c(-c3ccccc3)o2)c1	LEDGF integ inh 14 | IN multimer up inactive | TRFRET interf inactive | IN-LEDGF confirm 19
CC[C@H](CCC(=O)N(c1ccccc1)c1ccccc1)c1ccc(C)cc1	none (no result: HTRA1 inhibitor, TCR CD3 inh)
C[C@H]1[C@@H](O)CC[C@@]23CCCN2C(=O)CCC[C@@H]13	none (no result: HTRA1 inhibitor, TCR CD3 inh)
CC(C)Cc1nc(SCC(=O)Nc2nnc(CC(C)C)s2)n[nH]1	LEDGF integ inh 14 | IN multimer up inactive | TRFRET interf inactive | IN-LEDGF confirm inactive
CC1C=CC=CCCC=CC=CC=CC=CC(OC2O[C@H](C)[C@@H](O)[C@H](N)[C@@H]2O)CC(O)C(C(=O)O)C(O)CC(=O)CC(O)C(O)CCC(O)CC(O)CC(O)CC(=O)OC(C)C(C)C1O (some centres not stated)	LEDGF integ inh 26 (no result: HTRA1 inhibitor, TCR CD3 inh) | IN multimer up inactive | TRFRET interf inactive | IN-LEDGF confirm 43
COC(=O)[C@]12C[C@H](CC(=O)NCC34CC5CC(CC(C5)C3)C4)C(=O)N(CCc3ccc(OC)c(OC)c3)C1=C[C@H](C(C)C)O[C@@H]2C1CC1	none (no result: HTRA1 inhibitor, TCR CD3 inh)
CC1(c2nnc(Cc3ccccc3)o2)CC(c2cccnc2)=NO1 (configuration not stated)	LEDGF integ inh 92.5 | IN multimer up inactive | TRFRET interf inactive | IN-LEDGF confirm inactive
Nc1nc(COC(=O)C2CC(=O)N(Cc3ccccc3)C2)nc(Nc2ccccc2)n1 (configuration not stated)	none
O=C(NCc1ccco1)c1c2c(nc3ccccc13)CCC2	LEDGF integ inh 27.8 | IN multimer up inactive | TRFRET interf inactive | IN-LEDGF confirm 23.6
O=C(NCC(c1ccco1)N1CCc2ccccc21)c1cccc([N+](=O)[O-])c1 (configuration not stated)	none
N#CC1=C(N)Oc2ccc3ccccc3c2C1c1cccnc1 (configuration not stated)	none
CCOc1cc(CNc2ccc(N3CCN(C(C)=O)CC3)cc2)cc(Br)c1OC	none
CC(C)(C)c1ccc(C(=O)N/C(=C\c2ccco2)C(=O)Nc2ccccc2C(=O)O)cc1	LEDGF integ inh 20 | IN multimer up inactive | TRFRET interf inactive | IN-LEDGF confirm 26
COc1ccc(Oc2c(Br)cnn(Cc3cccc4ccccc34)c2=O)cc1	none (no result: HTRA1 inhibitor, TCR CD3 inh)
c1ccc(-c2nnc(-c3ccco3)n2-c2ccccc2)cc1	none
c1ccc(CNc2c3ccccc3nc3ccccc23)cc1	none
Cc1ccccc1-c1cc2nc(NCc3cccnc3)n(C)c(=O)c2s1	LEDGF integ inh 91 (no result: HTRA1 inhibitor) | IN multimer up inactive | TRFRET interf inactive | IN-LEDGF confirm inactive
COc1ccc(/C=C2\C(=O)NC(=O)c3ccccc32)cc1OC	LEDGF integ inh 30, TDP2 absorb 63 | IN multimer up 16 | TRFRET interf inactive | IN-LEDGF confirm 65
O=C(NCCOc1ccccc1Cl)C(=O)c1c[nH]c2ccccc12	none
CC1(C)CC(=O)C=C(C2CC2)C1=O	none (no result: HTRA1 inhibitor)
Cc1cc(Cl)ccc1C(=O)C1CCCN(C(=O)c2cnn(C(C)C)c2)C1 (configuration not stated)	none
Cc1ccc(/C=c2\s/c(=C(/C#N)C(=O)N3CCCC3)n(Cc3ccco3)c2=O)s1	LEDGF integ inh 14 | IN multimer up inactive | TRFRET interf inactive | IN-LEDGF confirm inactive
CC(C)OCCCNC(=O)C(=O)N/N=C/c1ccc(OCc2ccccc2)cc1	none (no result: HTRA1 inhibitor)
CCc1c(-c2cccc(OC)c2)ncn1CCc1ccccc1OC	none (no result: HTRA1 inhibitor)
C[C@@H]1[C@@H](O)C[C@@]2(C[C@H](O)c3ccccc3O2)O[C@H]1c1ccccc1	none (no result: HTRA1 inhibitor, TCR CD3 inh)
CC(C)(C)NC(=O)C(c1cccnc1)N(C(=O)c1cccs1)c1ccc(C(C)(C)C)cc1 (configuration not stated)	none (no result: HTRA1 inhibitor, TCR CD3 inh)
COc1ccc(CNC(=O)CN(CCC(C)C)S(=O)(=O)c2ccc3c(c2)OCCO3)cc1	LEDGF integ inh 22.6 | IN multimer up inactive | TRFRET interf inactive | IN-LEDGF confirm inactive
O=[N+]([O-])c1cnc2ccccc2c1Sc1ccccc1	none (no result: HTRA1 inhibitor, TCR CD3 inh)
Cc1ccc(C)n1/N=C1/NC(=O)CS1	LEDGF integ inh 58 | IN multimer up inactive | TRFRET interf inactive | IN-LEDGF confirm 66
Cc1ccc(C)c(Nc2ccc(C(=O)NCCc3ccccc3)cn2)c1	LEDGF integ inh 37 | IN multimer up inactive | TRFRET interf inactive | IN-LEDGF confirm inactive
CCCCC(=O)Nc1cc(C)c(NC(=O)c2ccco2)cn1	LEDGF integ inh 26.7 | IN multimer up inactive | TRFRET interf inactive | IN-LEDGF confirm inactive
O=C(Cc1ccc(Br)cc1)NNC(=O)c1cccs1	LEDGF integ inh 13.7 | IN multimer up inactive | TRFRET interf inactive | IN-LEDGF confirm inactive
CC(C)N1CCCCC(NC(=O)c2cccc(C(F)(F)F)c2)C1=O (configuration not stated)	none (no result: HTRA1 inhibitor, TCR CD3 inh)
CN(Cc1ccccc1)C(=O)c1nc[nH]c1C(=O)N(C)Cc1ccccc1	LEDGF integ inh 16.6 | IN multimer up inactive | TRFRET interf inactive | IN-LEDGF confirm inactive
CCNC(=O)NC(=O)C(C)Sc1ccc2c(c1)OCCO2 (configuration not stated)	none
NC(c1csc(Nc2ccccn2)n1)C1CCCCC1 (configuration not stated)	LEDGF integ inh 14 (no result: HTRA1 inhibitor) | IN multimer up inactive | TRFRET interf inactive | IN-LEDGF confirm inactive
CC(C)c1ccccc1NC(=O)CN1C(=O)c2ccccc2C1=O	LEDGF integ inh 73.0 | IN multimer up inactive | TRFRET interf inactive | IN-LEDGF confirm inactive
